# High-throughput results as filed in PubChem BioAssay.
# In the library only some 2.1% were active in any assay of this set; here they are far more common.
# PAX8 reporter – PAX8 transcriptional activity inhibition; RMG-I TPO-luciferase reporter, SteadyGlo, 24 h; inhibition, % at 12.6 µM; 1.2% of 360,000 active; AID 652154;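 active = mean replicate inhibition at least 60% with every replicate also reaching 60%; inconclusive = only one of the two criteria is met; inactive = mean below 60% and not all replicates reaching 60%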;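 note: luciferase light reporting Pax8 driven TPO promoter activity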
# EWS-Fli inh – inhibitors of EWS/Fli oncoprotein transcriptional activity. A673 NR0B1-luciferase reporter, viability-normalised. inhibition, % at 12.6 µM. 0.67% of 350,000 active;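 active = mean inhibition of at least 50% after viability correction, with every replicate also passing that limit; inconclusive = mean reaches 50% but only one of two replicates passes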;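 note: firefly luciferase signal divided by Alamar Blue viability fluorescence both relative to DMSO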
# FN deposition inh – fibronectin deposition inhibition; AH1F fibroblasts, Alexa488-fibronectin deposition fluorescence, overnight; inhibition, % at 12.6 µM; 0.086% of 350,000 active;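 active = mean inhibition across replicates of 30% or more, regardless of how many single replicates reach that level; inconclusive = mean under 30% yet at least half of replicates reach 30%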
#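 Measured by – fluorescence 485/525 nm · System – AH1F fibroblast monolayer, labelled fibronectin deposition · Amount – 10000 cells per well · Buffer or medium – serum-reduced DMEM (2% serum) · Doses – single dose, pinned · Also added – fluorescent fibronectin at 24 nM final · Schedule – 1 h cell attachment, overnight exposure to compound and label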
# EBV LMP1 NFkB – Epstein-Barr LMP1 NF-kappaB reporter inhibition. AID 504558. 0.69% of 350,000 active. inhibition, % at 12.5 µM. LMP1-induced NF-kappaB luciferase reporter cells, luminescence; in the data active = inhibition above about 41%; inconclusive = no clear call, values can overlap the other calls
# Shn3 inh set2 – inhibitors of Schnurri-3 3'UTR reporter in osteoblasts. Clone20 osteoblast Shn3 3'UTR firefly luciferase, 24 h. inhibition, % at 12.5 µM. 0.52% of 360,000 active. AID 588674;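 active = mean inhibition of at least 75% with every replicate also reaching 75%; inconclusive = mean inhibition at least 75% but some replicate below; inactive = mean inhibition below 75%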
# aSyn UTR inh – MLPCN primary screen, SNCA 5' untranslated region | alpha-synuclein 5'UTR reporter, inhibitor activity | inhibition, % (tested at 7.5 µM) | 0.82% of 300,000 active; in the data active = inhibition above about 60%; inconclusive = no clear call, values can overlap the other calls;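 note: H4 neuroglioblastoma cells stably carrying SNCA 5'UTR luciferase fusion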
# Numbers stand for hits; n = inactive; u = inconclusive; x = no result shown.
SMILES,PAX8 reporter,EWS-Fli inh,FN deposition inh,EBV LMP1 NFkB,Shn3 inh set2,aSyn UTR inh
CCn1c(SC(C)C)nnc1-c1c[nH]c2ccccc12,n,n,n,83.9,n,n
Cc1ccc(S(=O)(=O)n2cc(C=O)c3ccccc32)cc1,n,n,n,n,x,n
O=C(C[C@H]1CC[C@H]2[C@@H](COC[C@@H](O)CN2C(=O)c2cnccn2)O1)NCc1ccc(F)cc1,n,n,n,x,x,x
C=CCn1c(C)cc(C(=O)Cn2ncc(Cl)c(Cl)c2=O)c1C,n,55,n,n,n,n
Cc1ccc(S(=O)(=O)Nc2ccc3c(c2)C(=O)N([C@H](C)CO)C[C@@H](C)[C@@H](CN(C)S(=O)(=O)c2ccc(Cl)cc2)OCCCC[C@@H](C)O3)cc1,n,n,n,x,x,x
O=c1cc(CSc2ccc(Cl)cc2)nc(-c2ccccn2)[nH]1,69.5,n,n,n,n,n
COc1ccc(S(=O)(=O)N(C)C[C@@H]2Oc3c(NS(=O)(=O)c4cn(C)cn4)cccc3C(=O)N([C@H](C)CO)C[C@@H]2C)cc1,n,n,x,x,x,x
COc1cccc(/C=N/NC(=O)c2c(C)nc3ccc(Cl)cn23)c1O,n,n,n,61.1,89.7,n
CCOc1ccc2c(c1)OC(c1ccccc1)(C(F)(F)F)NC2=O (stereo unspecified),n,x,n,n,n,n
CO[C@@H]1CN(C)C(=O)c2ccc(NC(=O)C3CC3)cc2OC[C@@H](C)N(Cc2nccs2)C[C@H]1C,n,n,n,x,x,x
C[C@H](CO)N1C[C@H](C)[C@@H](CN(C)Cc2ccncc2)Oc2ccc(NS(=O)(=O)c3cccs3)cc2CC1=O,n,n,x,x,x,x
CCOC(=O)Nc1ccc2c(c1)C(=NNC(N)=S)c1ccccc1-2,n,n,n,n,n,x
CCNC(=O)C[C@@H]1CC[C@H]2[C@@H](COC[C@H](O)CN2C(=O)c2cc(Cl)cc(Cl)c2)O1,x,x,n,x,x,x
COc1cccc(/C=N/NC(=O)c2cc(-c3ccccn3)nc3ccccc23)c1O,68.3,n,n,n,u,x
COc1ccccc1Nc1nc(-c2sc(NC(=O)c3ccco3)nc2C)cs1,n,n,n,n,n,n
COc1ccc(NC(=O)N(C)C[C@@H]2Oc3cc(-c4ccncc4)ccc3S(=O)(=O)N([C@H](C)CO)C[C@@H]2C)cc1,x,n,n,x,x,x
C=CC(C)(C)c1c(O)c(CC=C(C)C)c(O)c2c(=O)c3ccc(O)c(O)c3oc12,x,x,x,n,89,73
C[C@H]1CN([C@@H](C)CO)C(=O)c2cc(NC(=O)Cc3cn(C)c4ccccc34)ccc2O[C@@H]1CN(C)CC1CC1,n,n,n,x,x,x
O=c1c2c(nc3c(-c4cccc(Br)c4)c[nH]n13)CCCC2,n,x,x,u,n,69
O=C(NCc1ccco1)C1CC(=O)N(c2ccc(Cl)cc2)C1 (stereo unspecified),n,n,n,n,n,n
C[C@@H]1CCCCO[C@@H](CN(C)S(C)(=O)=O)[C@H](C)CN([C@H](C)CO)C(=O)c2cc(NS(C)(=O)=O)ccc2O1,n,n,x,x,x,x
Cc1nn(C)cc1NC(=O)C[C@@H]1CC[C@@H]2[C@H](COc3ccc(NC(=O)NC(C)C)cc3C(=O)N2C)O1,n,n,n,x,x,x
COc1ccc(C(O)(CC(C)C)C(CN2CCOCC2)c2ccccc2)cc1 (stereo unspecified),n,n,n,n,n,66.0
Cc1ccnc(NC(c2ccccc2)c2ccc3cccnc3c2O)c1 (stereo unspecified),n,n,n,n,n,x
CCCCC(=O)NC(c1ccc(OC)cc1)c1ccc2cccnc2c1O (stereo unspecified),71,n,n,65,91,x
SMILES,PAX8 reporter,EWS-Fli inh,FN deposition inh,EBV LMP1 NFkB,Shn3 inh set2,aSyn UTR inh
O=C(C[C@H]1C=C[C@H](NC(=O)C2CCC2)[C@H](CO)O1)NCc1ccncc1,n,n,n,x,x,x
CC(C)N=c1scc(-c2ccco2)n1/N=C/c1ccc(O)c(O)c1,x,x,n,n,93.5,x
O=C(C[C@@H]1CC[C@@H]2[C@H](COC[C@H](O)CN2Cc2ccccc2)O1)NCCc1ccccc1,n,n,n,x,x,x
COc1ccc(NS(=O)(=O)c2cc(NC(=O)c3ccc(=O)[nH]n3)ccc2C)cc1,n,56,n,n,n,x
CN1CCN(C(c2ccc(C(F)(F)F)cc2)c2cc(Cl)c3cccnc3c2O)CC1 (stereo unspecified),u,n,n,x,x,n
Cc1cc(C(=O)Nc2ccc3c(c2)C(=O)N(C)[C@@H]2CC[C@H](CC(=O)NCc4ccc(-c5ccccc5)cc4)O[C@H]2CO3)no1,80.3,56.7,x,x,x,x
CCOc1ccccc1NC(=O)CN(c1ccc(OC)cc1)S(=O)(=O)c1c(C)noc1C,n,x,n,n,n,n
COc1ccccc1Nc1nc(NCC(C)C)nc(N)c1[N+](=O)[O-],n,n,n,n,n,77.3
Cn1cnc([N+](=O)[O-])c1Sc1nc(N)nc2c1ncn2C1CC(O)C(CO)O1 (stereo unspecified),74,n,n,n,n,x
COc1cc(/C=N/NC(=S)Nc2cccc(C(=O)O)c2)ccc1O,79.7,81.4,n,73.9,n,70.2
CC1CC2(C)Oc3ccccc3CC2C(C)C1CNCCCN(C)C (stereo unspecified),n,n,n,n,n,105.5
C[C@@H]1CCCCO[C@H](CN(C)C(=O)NC2CCCCC2)[C@H](C)CN([C@@H](C)CO)C(=O)c2cc(NS(=O)(=O)c3ccc(Cl)cc3)ccc2O1,79.6,n,n,x,x,x
COc1cc2oc3ccc(C#Cc4ccc(N)cc4)cc3c(=O)c2cc1OC,n,n,n,n,n,n
COc1ccc(CCN2C(=O)C=CC2=O)cc1OC,95,n,n,n,n,x
C[C@@H]1CCCCO[C@@H](CN(C)Cc2ccc(Cl)c(Cl)c2)[C@H](C)CN([C@@H](C)CO)C(=O)c2cc(NC(=O)Nc3ccc(C(F)(F)F)cc3)ccc2O1,91,n,x,x,x,x
CO[C@@H]1CN(C)C(=O)c2ccc(NC(=O)NC(C)C)cc2OC[C@@H](C)N(CCC(F)(F)F)C[C@@H]1C,x,n,n,x,x,x
Cn1c2ccccc2c(=O)c2cc(C#CC3(O)CCCCC3)ccc21,n,68,n,n,n,77
Cc1ccc2oc(-c3cccc(NC(=O)C4CCCO4)c3)nc2c1 (stereo unspecified),x,x,x,n,n,n
O=C(NCC[C@H]1CC[C@H](NC(=O)c2cnccn2)[C@H](CO)O1)Nc1ccc(Cl)cc1,n,n,x,x,x,x
COCCN(C(=O)COC(=O)C1CCC(C(C)(C)C)CC1)c1c(N)n(Cc2ccccc2)c(=O)[nH]c1=O (stereo unspecified),n,n,n,n,88,n
CCn1c(C)nc2cc(C(=O)N/N=C/c3cccc(O)c3O)ccc21,n,n,n,n,91,n
C[C@@H](O)C#Cc1ccc2c(c1)O[C@H](CN(C)Cc1ccccc1)[C@@H](C)CN([C@@H](C)CO)S2(=O)=O,x,n,n,x,x,x
C[C@@H]1CN([C@H](C)CO)C(=O)c2cc(NC(=O)Cc3cn(C)c4ccccc34)ccc2O[C@@H]1CN(C)C,n,x,x,x,x,x
